DENV2 CPE = inhibitors of DENV2 cytopathic effect; DENV2-infected cells, cytopathic effect rescue, plate reader; CPE inhibition, % at 9.99 µM; 1.7% of 350,000 active; AID 651640; in the data active = CPE inhibition above about 20%, passing the limit was not always enough; inconclusive = no clear call, values can overlap the other calls; tested in BHK-21 cells
Cneo AK release = causes C. neoformans cell lysis; adenylate kinase release luminescence, 4 h; normalised: neutral wells 0, clomiphene wells 100; lysis activity, % at 15 µM; 0.2% of 360,000 active; AID 651654;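 active = mean lysis activity across replicates of at least 80%, whatever share of replicates individually reach that level; inactive = mean lysis activity below 80%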
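Material: C. neoformans cells | Amount: Yeast cell density of 5 × 10^6 cells/mL | Medium: Fresh YPD growth medium | Dosing: Single dose | Times: Static 4 h at 37 °C with compound, 1 h detection | Detection: AK luminescence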
XiGFP reactiv = X-chromosome reactivation activator; XiGFP mouse fibroblasts, % GFP-positive cells imaging, 3 d; cells co-treated with 5-aza-dC sensitizer; scaled so ellipticine positive control = 100%; activation, % at 7.58 µM; 0.055% of 360,000 active;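 active = mean normalized replicate activation at least 10% and every replicate at or above 10%; inconclusive = only one of the two criteria met; inactive = mean below 10% and not all replicates reach 10%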
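assay system = SV40-immortalized XiGFP fibroblast cells, line 68-5-11 | buffer or medium = DMEM plus 5-aza-dC sensitizer | doses = single-point pinned compound dosing | times = 3-day compound exposure, then 15 min fixation at room temperature | benchmarks = positive control ellipticine, 6 µM final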
Statin myotox sup = protects C2C12 myotubes from simvastatin toxicity; ATP luminescence, 48 h; scaled: DMSO 0, geranylgeraniol control 100; rescue of ATP level, % at 7.49 µM; 0.78% of 330,000 active; AID 602340;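 active = mean ATP rescue above about 67%, or every replicate alone reaching that limit, limit read from the data, passing the limit was not always enough; inconclusive = no clear call, values can overlap the other calls; inactive = mean under the limit and some replicate under it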;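 also: myotubes were challenged with 10 µM simvastatin during compound exposure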
Hits are given with their value; i = inactive; ? = inconclusive; nt = no result given; ! = a repeat was not active. In the library only some 2.1% were active in any assay of this set; here they are far more common.

SMILES | DENV2 CPE | Cneo AK release | XiGFP reactiv | Statin myotox sup
C[C@@H]1CCCCO[C@H](CN(C)C(=O)C2CCCCC2)[C@@H](C)CN([C@@H](C)CO)C(=O)c2cc(N(C)C)ccc2O1 | nt | nt | i | i
Cc1ccc(CNc2nc(N)c([N+](=O)[O-])c(Nc3ccc(F)cc3)n2)cc1 | nt | i | nt | 123
COc1ccc(S(=O)(=O)N(C)C[C@H]2Oc3ccc(NS(=O)(=O)c4cn(C)cn4)cc3CC(=O)N([C@H](C)CO)C[C@H]2C)cc1 | i | i | i | i
O=c1cc(CN2CCN(Cc3ccccc3)CC2)c2cc3c(cc2o1)CCC3 | i | i | i | 115
C[C@@H]1CN([C@@H](C)CO)C(=O)c2cc(NC(=O)C3CCCCC3)ccc2O[C@@H](C)CCCCO[C@@H]1CN(C)Cc1ccccc1 | i | i | i | nt
CS(=O)(=O)N(CC(=O)N/N=C/c1cccs1)c1cccc(Cl)c1Cl | nt | i | nt | 119
COC(=O)[C@@H]1[C@@H](CO)[C@@H]2Cn3c(ccc(-c4ccncc4)c3=O)[C@@H]2N1CC1CCCCC1 | i | i | i | i
C[C@H]1CN([C@@H](C)CO)C(=O)CCCn2cc(nn2)CO[C@H]1CN(C)S(=O)(=O)c1ccc(F)cc1 | i | i | i | i
CON(C)C(=O)/C=C/CCCCNC(=O)OC(C)(C)C | 37 | i | i | i
O=C(Nc1cccc(C(F)(F)F)c1)C1CCN(S(=O)(=O)c2cnc[nH]2)CC1 | nt | i | nt | 106.9
O=C(O)Cc1c(O)ccc2ccccc12 | nt | i | nt | 121
CCN(CC)S(=O)(=O)c1ccc(-n2c(=O)c(C(C)C)c(C)n2C)cc1 | i | i | i | 86.8
Cc1noc(C)c1S(=O)(=O)Nc1ccc2c(c1)CC(=O)N([C@@H](C)CO)C[C@H](C)[C@@H](CN(C)Cc1ccc(Oc3ccccc3)cc1)O2 | i | i | i | i
CC(C)NC(=O)CN1C(=O)NC(CCc2ccccc2)C1=O (stereo unspecified) | nt | i | nt | 114.2
O=C(CN1C(=O)c2ccccc2C1=O)Nc1ccccc1C(=O)NC1CCCCCC1 | nt | i | nt | i
COc1ccc(CCN2CCC(CN3C(=S)NC[C@@H]3Cc3ccccc3)CC2)cc1OC | 93 | nt | i | nt
COc1ccc(NC(=O)C2CCCN2S(=O)(=O)c2ccc3c(c2)CCC(=O)N3)c(OC)c1 (stereo unspecified) | 37 | i | i | i
CC(C)CN1CCCC(N2CCN(c3cccc(Cl)c3)CC2)C1 (stereo unspecified) | 26.7 | i | i | i
O=C(C1CCOCC1)N1CC[C@@H]2[C@H](CO)Nc3ccc(Br)cc3[C@@H]21 | i | i | i | i
CSCC[C@H](NC(=O)[C@H](Cc1ccccc1)n1c(=O)[nH]c2ccccc2c1=O)C(=O)N1CCC[C@H]1C(=O)O | i | i | nt | i
COCC(=O)N(C)C[C@H]1Oc2ncc(-c3ccccc3F)cc2C(=O)N([C@@H](C)CO)C[C@H]1C | nt | 86.8 | i | i
Cc1ccccc1N=C1Nc2ccccc2N[C@]12C[C@H]1CCC(=O)N3CC[C@@H](C2)[C@@H]13 | 148.3 | i | i | i
CCCc1cc(=O)[nH]c(SCC(=O)Nc2cccc3ccccc23)n1 | i | i | i | i
CN(C)c1ccc(/C=C(/C#N)C(=O)NCc2ccccc2)o1 | nt | nt | 17 | i
O=C(C[C@@H]1C[C@H]2c3cc(NC(=O)C4CCC4)ccc3O[C@H]2[C@H](CO)O1)NCc1ccccc1 | i | i | i | i
SMILES | DENV2 CPE | Cneo AK release | XiGFP reactiv | Statin myotox sup
COc1cc(/C=C2\SC(=S)N(NC(=O)c3ccc(O)c(OC)c3)C2=O)ccc1O | i | i | i | 102
C[C@@H]1CCCCO[C@H](CN(C)S(=O)(=O)c2cccs2)[C@H](C)CN([C@@H](C)CO)C(=O)c2cc(NC(=O)Nc3ccccc3)ccc2O1 | i | i | i | nt
CCC(=O)Nc1ccc2c(c1)C(=O)N(C)C[C@@H](OC)[C@@H](C)CN(C(=O)CN(C)C)[C@H](C)CO2 | nt | nt | i | i
O=C(N[C@H]1C=C[C@@H](CC(=O)N2CCc3ccccc3C2)O[C@H]1CO)C1CCC1 | i | i | i | i
Cc1ccccc1-c1ccc(C2[C@@H]3CN(C(=O)c4cnccn4)C[C@H]2N3)cc1 (stereo partly specified) | 29.2! | nt | i | nt
N#CC(=C1Nc2ccccc2N1)S(=O)(=O)c1ccccc1 | i | i | i | 108
CCC(N=c1cc(-c2ccc(OC)cc2)oc2ccc(C)cc12)C(=O)O (stereo unspecified) | nt | nt | i | nt
O=C(N/N=C/c1ccc(O)cc1O)NC12CC3CC(CC(C3)C1)C2 | 50 | i | i | i
O=C(C1CC1)N1CC[C@H]2[C@H](CO)Nc3ccc(-c4ccc(F)cc4)cc3[C@H]21 | i | i | i | i
CC(NC(=O)c1cccc(S(=O)(=O)N2CCN(Cc3ccccc3)CC2)c1)c1ccc(Br)cc1 (stereo unspecified) | 25 | i | i | i
COc1cccc(-c2ncc3ccccc3c2COC(=O)c2ccc(C(C)(C)C)cc2)c1 | i | i | i | i
C[C@@H]1CN([C@H](C)CO)C(=O)c2cccc(NS(C)(=O)=O)c2O[C@H]1CN(C)CC1CC1 | i | i | i | i
O=C(O)/C=C\C(=O)Nc1ccccc1C(=O)N1CCN(c2ccc(Cl)cc2)CC1 | nt | i | nt | 88.0
Cc1ccc(S(=O)(=O)c2c(COC(=O)c3ccccc3Cl)c(-c3ccccc3)nn2C)cc1 | nt | i | nt | 116.2
Cc1ccc(-c2ccc3c(c2)O[C@H](CN(C)Cc2ccc(F)cc2)[C@H](C)CN([C@H](C)CO)S3(=O)=O)cc1 | i | 90 | i | i
O=C(c1ccccn1)N1C[C@@H]2[C@H](c3ccccc31)[C@@H](CO)N2C(=O)c1ccccn1 | 68.8 | i | i | i
CS(=O)(=O)Nc1ccc2c(c1)[C@@H]1C[C@@H](CC(=O)NCc3ccc(-c4ccccc4)cc3)O[C@H](CO)[C@@H]1O2 | i | i | i | i
CS(=O)(=O)c1ccc(-c2cnc3c(NC=O)cc(-c4ccsc4)cn23)cc1 | i | i | i | i
CCC(=O)Nc1ccc2c(c1)OC[C@H](C)N(Cc1nccs1)C[C@@H](C)[C@@H](OC)CN(C)C2=O | i | i | i | i
O=C(C[C@@H]1CC[C@H]2[C@@H](COC[C@H](O)CN2Cc2nccs2)O1)NCc1ccc(-c2ccccc2)cc1 | i | i | i | i
O=C1c2ccccc2C(=O)N1CCC(c1ccc(F)cc1)c1ccco1 (stereo unspecified) | nt | i | nt | 77
C[C@H]1CN([C@@H](C)CO)C(=O)c2cc(NC(=O)Nc3ccc(C(F)(F)F)cc3)ccc2O[C@H]1CN(C)Cc1ccc(C(=O)Nc2ccccc2N)cc1 | i | nt | i | nt
O=C(C[C@@H]1C=C[C@H](NC(=O)Nc2ccc3c(c2)OCO3)[C@H](CO)O1)NCc1ccc(Cl)cc1 | i | i | i | i

Screening data (PubChem BioAssay)
